Screening results: PubChem, Broad Institute
rRNA inh HTS: selective bacterial rRNA inhibition in E. coli. E. coli WT GFP vs humanized-ribosome RFP mutants, fluorescence, 24 h; stronger effect = lower value; DMSO median 0, no signal -100. GFP signal change (wild-type ribosome), % (no concentration beside the values). 350,000 tested, 1.6% active;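 active means significant combined selectivity score with lowered wild-type GFP, culture density cut under 30%, mutant RFP and density less affected; inactive means any of these conditions unmet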
ARNT-TACC3 inh: ARNT/TACC3 interaction disruption | 390,000 tested, 0.66% active | AID 623870 | inhibition, % at 9.99 µM | Q9Y6A5 | AlphaScreen His-ARNT PAS-B/GST-TACC3 binding, luminescence; TACC3 fragment carries E629A point mutation;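 active means mean inhibition of replicates at least 50% and at least half of replicates each reaching 50%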
S100A4 inh HTS: blocks human S100A4 binding to myosin IIA peptide; P26447; S100A4/TAMRA-MyoIIA peptide fluorescence polarization; inhibition, % at 10.7 µM; 360,000 tested, 0.14% active;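 active means mean inhibition of at least 70% across replicates, with every replicate also reaching that level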
Target sequence (P26447 whole entry, looked up): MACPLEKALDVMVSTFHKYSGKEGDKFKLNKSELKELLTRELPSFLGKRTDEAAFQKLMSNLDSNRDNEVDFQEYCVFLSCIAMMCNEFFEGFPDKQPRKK
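Test system: S100A4 monomer protein; Medium: HEPES pH 7.2 with CaCl2, KCl, NaCl, DTT, Triton; Probe or stimulus: TAMRA-labelled myosin IIA heavy-chain peptide probe, 5 nM; Doses: one dose per compound; Times: polarization read 5 min after assay mix addition, stable 5–60 min; Benchmarks: neutral control DMSO, positive control TFP.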
ERAP1 HTS inh: blocks human ERAP1 aminopeptidase activity; Q9NZ08; recombinant ERAP1, Leu-AMC fluorescence, 60 min; AID 652197; inhibition, % at 10.7 µM; 340,000 tested, 0.15% active;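 active means mean replicate inhibition of at least 30%, or all replicates individually reaching that 30% level; inactive means mean below 30% and not every replicate reaching it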
PGC1a acetyl inh: modulators of PGC1a acetylation. inhibition, % at 15.6 µM. AID 651687. U2OS PGC1a acetylation, AlphaScreen anti-acetyl-lysine; with virally co-expressed GCN5 acetyltransferase. 350,000 tested, 0.17% active;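 active means every replicate shows inhibition of at least 40%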
CASP6 VEID inh: caspase-6 (human) enzyme inhibition. AID 686996. 350,000 tested, 0.53% active. inhibition, % at 12.5 µM. P55212. purified caspase-6, Z-VEID-R110 cleavage fluorescence;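 active means mean inhibition across replicates at least about 35%, with every replicate also reaching that limit, limit read from the data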
Target sequence (P55212 24-179 limits assumed): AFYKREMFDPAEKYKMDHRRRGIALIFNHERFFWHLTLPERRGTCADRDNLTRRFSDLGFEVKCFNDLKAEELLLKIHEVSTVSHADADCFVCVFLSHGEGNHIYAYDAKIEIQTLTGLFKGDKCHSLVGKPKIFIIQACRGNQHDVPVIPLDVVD
Target sequence (P55212 194-293 limits assumed): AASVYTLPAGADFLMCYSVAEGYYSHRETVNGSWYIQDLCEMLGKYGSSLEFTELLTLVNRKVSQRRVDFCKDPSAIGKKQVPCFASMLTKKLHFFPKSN
Numbers stand for hits; n = inactive; u = inconclusive; x = not tested or not shown; ! = repeats disagree. Most compounds without a hit are left out; they make up all but 2.4% or so of the library.

SMILES	rRNA inh HTS	ARNT-TACC3 inh	S100A4 inh HTS	ERAP1 HTS inh	PGC1a acetyl inh	CASP6 VEID inh
COC(=O)c1cccc(/C=N/NC(N)=S)c1O	n	67	n	n	n	n
CC(=NNC(=S)N1CC2CCC(CC2)C1)c1cnccn1	n	51.3	n	n	x	n
Nc1nc2ccc(C(=O)NCCOC(=O)C3CCCCC3)cc2s1	n	66	n	n	x	x
CCCCC1CCC(C(=O)OC(C)C(=O)Nc2ccc(NC(C)=O)cc2)CC1 (stereo unspecified)	n	n	n	75	n	n
C#CC[N+](CC)(CC)CC#Cc1ccccc1	n	x	n	n	n	n
O=C(C1CCC1)N1CC2(C1)[C@H](c1ccccc1)[C@@H](CO)N2Cc1ccc(Cl)cc1	n	x	n	n	n	n
O=C(O)c1ccc(N2C(=O)CC(N3CCN(c4cccc(C(F)(F)F)c4)CC3)C2=O)cc1 (stereo unspecified)	n	n	n	n	n	90.2
c1ccc(Cc2cnc(N3CCN(Cc4cccc(-c5ccsc5)n4)CC3)nc2)cc1	-35.9	x	n	n	x	n
CC1c2ccsc2CCN1S(=O)(=O)c1cccs1 (stereo unspecified)	-29	n	n	n	x	n
CCc1ccc([C@@H]2CC=C(C(=O)O)[C@H](c3ccc(C)cc3)N2S(=O)(=O)c2ccc(C)cc2)cc1	-24.4	n	n	x	n	n
Cc1ccc(NC(=S)NC(CO)C(O)c2ccc([N+](=O)[O-])cc2)cc1 (stereo unspecified)	n	n	n	n	n	n
C[C@@H]1CN([C@H](C)CO)C(=O)c2cc(N(C)C)ccc2O[C@@H](C)CCCCO[C@H]1CN(C)C(=O)Nc1ccccc1	n	x	x	x	n	x
Cc1nc2ccccc2n1Cc1ccc(Br)cc1	-47	n	n	n	n	n
CCn1ccnc1CNCc1ccc(OCC(O)CN(C)Cc2ccccc2)cc1 (stereo unspecified)	n	46.8	n	x	n	n
CO[C@H]1CN(C)C(=O)c2cc(NC(=O)C3CC3)ccc2OC[C@@H](C)N(C(=O)CN(C)C)C[C@H]1C	n	n	n	n	n	n
COc1ccc(CN(C)C[C@H]2OCCCC[C@H](C)Oc3ccc(NS(=O)(=O)c4ccc(OC)cc4)cc3C(=O)N([C@@H](C)CO)C[C@H]2C)cc1	n	x	n	n	n	n
COCc1cc(=O)[nH]c(Nc2nc3ccccc3o2)n1	x	60	n	x	n	x
O=C(CN1C(=O)c2ccccc2S1(=O)=O)NCCSCc1c(F)cccc1Cl	-29.5	n	n	n	n	n
FC(F)Oc1ccc(-n2cc(-c3ccccc3)[n+]3c2CCCCC3)cc1	-28	n	n	n	x	n
C[C@H]1CN([C@@H](C)CO)C(=O)c2cc(C#CC3CCCCC3)cnc2O[C@H]1CN(C)Cc1cncnc1	n	n	98	n	n	n
Cc1cc(C)n(CC(=O)N/N=C/c2cc(Br)cc([N+](=O)[O-])c2O)n1	n	n	n	n	x	n
O=C(Nc1ccc(Cl)c(Cl)c1)c1ccncc1	x	n	x	x	n	x
CCOc1ccc(CCNC(=O)CCn2ccc3cc(S(=O)(=O)N4CCCC4)ccc32)cc1	-20.8	n	n	n	n	n
COc1ccc(/C=C2\CCc3ccccc3C2=O)cc1OC	x	n	x	x	n	x
O=[N+]([O-])c1cc2c(cc1/C=N/n1c(-c3ccccn3)n[nH]c1=S)OCO2	x	71	x	x	x	x
SMILES	rRNA inh HTS	ARNT-TACC3 inh	S100A4 inh HTS	ERAP1 HTS inh	PGC1a acetyl inh	CASP6 VEID inh
CNC(=O)C[C@@H]1CC[C@H]2[C@@H](COc3ccc(NC(=O)C4CCCCC4)cc3C(=O)N2C)O1	n	n	n	n	n	n
COCC#Cc1ccc2c(c1)O[C@@H](CN(C)S(=O)(=O)c1cccc(OC)c1)[C@@H](C)CN([C@@H](C)CO)S2(=O)=O	n	n	n	n	n	n
COc1ccc(C(=O)C2CCN(C(=S)NCCc3ccc(OC)c(OC)c3)CC2)cc1	-25	n	n	n	n	n
Cn1c(=O)c([N+](=O)[O-])c(N2CCSCC2)c2ccccc21	n	n	n	n	x	n
COc1ccc(S(=O)(=O)Nc2ccc3c(c2)C(=O)N([C@@H](C)CO)C[C@H](C)[C@H](CN(C)S(=O)(=O)c2ccc(C)cc2)O3)cc1	n	n	n	n	n	n
COc1ccc(-c2cc(C(=O)O)[nH]n2)cc1OC	n	x	n	n	u	n
COC(=O)c1ccc(Cn2cc(/C=C\[N+](=O)[O-])c3ccccc32)o1	n	n	n	n	n	n
CN=C(Nc1cccnc1)c1cccc(C(F)(F)F)c1	n	n	n	n	x	65
Cc1cc(C)cc(NC(=O)Cc2ccc(S(=O)(=O)N3CCCC3)s2)c1	n	n	n	n	n	51.1
COc1ccc2c3c([nH]c2c1)[C@@H](CO)N(C(=O)Nc1c(C)noc1C)CC31CN(CC2CC2)C1	n	x	x	x	x	x
O=C(O)C[C@H]1CC[C@@H](NC(=O)CCN2CCCCC2)[C@H](CO)O1	n	x	n	n	n	n
O=C(c1cccnc1)N1CC2(C1)[C@@H](c1ccccc1)[C@H](CO)N2C(=O)c1cccnc1	n	x	x	x	x	x
C[C@H](CO)N1C[C@H](C)[C@@H](CN(C)C(=O)Nc2ccccc2)Oc2cc(C#CC3(O)CCCC3)ccc2S1(=O)=O	n	n	n	n	n	n
COc1ccccc1-c1cc(C(=O)NN)[nH]n1	-20.4	x	n	n	n	n
Cc1cccc(S(=O)(=O)N2CC[C@@H]3[C@H](CO)Nc4ccc(C#Cc5ccc(F)cc5)cc4[C@@H]32)c1	n	n	97.4	n	n	n
CCn1c(=S)sc2c(=O)n(-c3ccccc3)c(=S)[nH]c21	-30	n	n	n	n	n
COc1ccc(CCNC(=O)c2c(C)noc2C)cc1	n	n	n	n	n	49.5
CCCNC(=O)N1CC2(CN(S(=O)(=O)c3cccc(OC)c3)C2)c2c(n(C)c3cc(OC)ccc23)[C@@H]1CO	n	x	x	x	x	x
O=C(CSc1nc(O)c(Cc2ccccc2)c(=O)[nH]1)Nc1nnc(SCc2ccccc2)s1	n	n	n	n	n	51
COc1c(CC=C(C)C)cc(C2CC(=O)c3c(O)cc(O)cc3O2)cc1CC=C(C)C (stereo unspecified)	x	n	n	x	n	n
Clc1cccc(Cc2c(-c3cccc(Cl)c3)nc3ccc(Br)cn23)c1	-23.4	x	n	n	n	n
C[C@@H]1CN([C@@H](C)CO)C(=O)c2cc(NC(=O)Nc3ccc4c(c3)OCO4)ccc2O[C@H]1CN(C)CC1CCCCC1	n	x	x	x	x	x
O=C(Cc1n[nH]c(=O)c2ccccc12)OCC(=O)N(Cc1ccccc1)Cc1ccccc1	-24	n	n	n	n	n
COc1ccc(-n2cc(C(=O)c3ccccc3O)cn2)cc1	n	n	n	n	x	n
CCSc1nnc(NC(=O)CSC2=NCCS2)s1	n	n	n	n	94.3	n
C[C@@H]1CN([C@H](C)CO)C(=O)CCCn2nncc2CO[C@@H]1CN(C)S(=O)(=O)c1ccc2ccccc2c1	n	n	93!	n	n	n
